Test results as given in ChEMBL document CHEMBL2331216, “Synthesis and biological activities of a new class of heat shock protein 90 inhibitors, designed by energy-based pharmacophore virtual screening” (J Med Chem, 2013).
Active and inactive are the calls of the source.

Tests used:
[1] = Antiproliferative activity against human ovarian cancer cells after 48 hrs by sulforhodamine B assay; type: functional; conditions: Cancer cell lines
Method in brief: (§1)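 Compounds run through the NCI DTP screen on its full human tumour cell line panels. Those that passed the selection criteria were tested twice in the five-dose concentration format. The MG_MID for each experiment is the arithmetic mean over all cell lines tested.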

[2] = Antiproliferative activity against human renal cancer cells after 48 hrs by sulforhodamine B assay; type: functional; conditions: Cancer cell lines; method in brief: as §1
[3] = Antiproliferative activity against human breast cancer cells after 48 hrs by sulforhodamine B assay; type: functional; conditions: Cancer cell lines; method in brief: as §1
[4] = Antiproliferative activity against human CNS cancer cells after 48 hrs by sulforhodamine B assay; type: functional; conditions: Cancer cell lines; method in brief: as §1
[5] = Antiproliferative activity against human leukemia cells after 48 hrs by sulforhodamine B assay; type: functional; conditions: Leukemia cell; method in brief: as §1
[6] = Antiproliferative activity against human colon cancer cells after 48 hrs by sulforhodamine B assay; type: functional; conditions: Cancer cell lines; method in brief: as §1
[7] = Antiproliferative activity against human prostate cancer cells after 48 hrs by sulforhodamine B assay; type: functional; conditions: Cancer cell lines; method in brief: as §1
[8] = Antiproliferative activity against human non-small cell lung cancer cells after 48 hrs by sulforhodamine B assay; type: functional; conditions: Cancer cell lines; method in brief: as §1
Heat shock protein HSP90 [9] = target: T1, Heat shock protein HSP90 (Homo sapiens, UniProt P07900+P08238); assay: Inhibition of biotinylated geldanamycin binding to human recombinant Hsp90 ATP binding domain after 60 mins by fluorescence assay; type: protein assay
[10] = Antiproliferative activity against human melanoma cells after 48 hrs by sulforhodamine B assay; type: functional; conditions: Melanoma cell; method in brief: as §1
Heat shock protein HSP90 [11] = target: T1, Heat shock protein HSP90; assay: Inhibition of Hsp90 in human MCF7 cells assessed as decrease in Cdk4 level at 0.5 to 2 fold GI50 after 24 hrs by Western blotting analysis; type: cell-based
Method in brief: (§2)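 Total cellular extracts were analysed by Western blot for Cdk4, c-Raf, ErbB2 and Hsp72, with β-actin as the loading control.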

MCF7 [12] = assay: Cell cycle arrest in human MCF7 cells assessed as decrease in G0/G1 phase cells at 0.548 uM after 48 hrs by propidium iodide staining-based FACS flow cytometric analysis; type: functional
Method in brief: (§3)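 Cells were collected and DNA stained with propidium iodide. Flow cytometry gave the cell cycle phase distribution against untreated controls. Values are mean ± SD of three independent experiments.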

SF-295 = assay: Antiproliferative activity against human SF295 cells after 48 hrs by sulforhodamine B assay; type: functional; conditions: SF-295, 48 h; method in brief: as §1
Heat shock protein HSP90 [13] = target: T1, Heat shock protein HSP90; assay: Inhibition of Hsp90 in human MCF7 cells assessed as decrease in cRAF level after 24 hrs by Western blotting analysis; type: cell-based; method in brief: as §2
Heat shock protein HSP90 [14] = target: T1, Heat shock protein HSP90; assay: Inhibition of Hsp90 in human MCF7 cells assessed as decrease in Cdk4 level after 24 hrs by Western blotting analysis; type: cell-based; method in brief: as §2
MCF7 [15] = assay: Antitumor activity in human MCF7 cells assessed as induction of necrosis after 24 hrs by LDH assay; type: functional, cell-based
Heat shock protein HSP90 [16] = target: T1, Heat shock protein HSP90; assay: Inhibition of Hsp90 in human MCF7 cells assessed as upregulation of Hsp72 at 0.5 to 2 fold GI50 after 24 hrs by Western blotting analysis; type: cell-based; method in brief: as §2
MCF7 [17] = assay: Cell cycle arrest in human MCF7 cells assessed as accumulation at sub G0/G1 phase at 0.548 uM after 48 hrs by propidium iodide staining-based FACS flow cytometric analysis; type: functional; method in brief: as §3
Heat shock protein HSP90 [18] = target: T1, Heat shock protein HSP90; assay: Inhibition of Hsp90 in human MCF7 cells assessed as decrease in ErbB2 level at 0.5 to 2 fold GI50 after 24 hrs by Western blotting analysis; type: cell-based; method in brief: as §2
MCF7 [19] = assay: Cell cycle arrest in human MCF7 cells assessed as decrease in G0/G1 phase cells at 0.548 uM after 24 hrs by propidium iodide staining-based FACS flow cytometric analysis (reference value: 65 %); type: functional; design: scale not given: the % may be the effect or the level left; method in brief: as §3
MCF7 [20] = assay: Cell cycle arrest in human MCF7 cells assessed as decrease in G2/M phase cells at 0.548 uM after 48 hrs by propidium iodide staining-based FACS flow cytometric analysis; type: functional; method in brief: as §3
Heat shock protein HSP90 [21] = target: T1, Heat shock protein HSP90; assay: Inhibition of Hsp90 in human MCF7 cells assessed as decrease in ErbB2 level after 24 hrs by Western blotting analysis; type: cell-based; method in brief: as §2
NCI-H522 = assay: Antiproliferative activity against human NCI-H522 cells after 48 hrs by sulforhodamine B assay; type: functional; conditions: NCI-H522, 48 h; method in brief: as §1
MCF7 [22] = assay: Cell cycle arrest in human MCF7 cells assessed as decrease in S phase cells at 0.548 uM after 48 hrs by propidium iodide staining-based FACS flow cytometric analysis; type: functional; method in brief: as §3
MCF7 [23] = assay: Cell cycle arrest in human MCF7 cells assessed as decrease in S phase cells at 0.548 uM after 24 hrs by propidium iodide staining-based FACS flow cytometric analysis (reference value: 11 %); type: functional; design: scale not given: the % may be the effect or the level left; method in brief: as §3
MCF7 [24] = assay: Cell cycle arrest in human MCF7 cells assessed as increase in G2/M phase cells at 0.548 uM after 24 hrs by propidium iodide staining-based FACS flow cytometric analysis (reference value: 24 %); type: functional; method in brief: as §3
MCF7 [25] = assay: Cell cycle arrest in human MCF7 cells assessed as accumulation at G2/M phase after 24 hrs by propidium iodide staining-based FACS flow cytometric analysis; type: functional; method in brief: as §3
Heat shock protein HSP90 [26] = target: T1, Heat shock protein HSP90; assay: Inhibition of Hsp90 in human MCF7 cells assessed as decrease in cRAF level at 0.5 to 2 fold GI50 after 24 hrs by Western blotting analysis; type: cell-based; method in brief: as §2

| EC50 (Heat shock protein HSP90 [9]) | SMILES | GI50 [1] | GI50 [2] | GI50 [3] | GI50 [4] | GI50 [5] | GI50 [6] | GI50 [7] | GI50 [8] | GI50 [10] | also measured |
| --- | --- | --- | --- | --- | --- | --- | --- | --- | --- | --- | --- |
| > 10000 nM | CS(=O)(=O)Nc1cccc(-c2cc(-c3ccccc3Br)c(C#N)c(N)n2)c1 | – | – | – | – | – | – | – | – | – | – |
| 634 nM | COc1ccccc1-c1cc(-c2cccc(NS(C)(=O)=O)c2)nc(N)c1C#N | – | – | – | – | – | – | – | – | – | – |
| > 10000 nM | COc1cccc(-c2cc(-c3cccc(NS(C)(=O)=O)c3)nc(N)c2C#N)c1 | – | – | – | – | – | – | – | – | – | – |
| 867 nM | COc1ccc(-c2cc(-c3cccc(NS(C)(=O)=O)c3)nc(N)c2C#N)cc1OC | – | – | – | – | – | – | – | – | – | – |
| > 10000 nM | CS(=O)(=O)Nc1cccc(-c2cc(-c3ccc(O)cc3)c(C#N)c(N)n2)c1 | – | – | – | – | – | – | – | – | – | – |
| 783 nM | CCN(CC)c1ccc(-c2cc(-c3cccc(NS(C)(=O)=O)c3)nc(N)c2C#N)cc1 | – | – | – | – | – | – | – | – | – | – |
| > 10000 nM | CS(=O)(=O)Nc1cccc(-c2cc(-c3cccc(F)c3)c(C#N)c(N)n2)c1 | – | – | – | – | – | – | – | – | – | – |

| SMILES | EC50 (Heat shock protein HSP90 [9]) | GI50 [1] | GI50 [2] | GI50 [3] | GI50 [4] | GI50 [5] | GI50 [6] | GI50 [7] | GI50 [8] | GI50 [10] | also measured |
| --- | --- | --- | --- | --- | --- | --- | --- | --- | --- | --- | --- |
| COc1ccc(-c2cc(-c3cccc(NS(C)(=O)=O)c3)nc(N)c2C#N)cc1 | 541 nM | 220 nM | 130 nM | 140 nM | 80 nM | 100 nM | 100 nM | 130 nM | 130 nM | 80 nM | – |
| CS(=O)(=O)Nc1cccc(-c2cc(-c3ccccc3Cl)c(C#N)c(N)n2)c1 | 950 nM | 980 nM | 660 nM | 460 nM | 510 nM | 580 nM | 550 nM | 780 nM | 1100 nM | 660 nM | – |
| COc1cccc(-c2cc(-c3cccc(NS(C)(=O)=O)c3)nc(N)c2C#N)c1O | 252 nM | 210 nM | 290 nM | 260 nM | 160 nM | 140 nM | 150 nM | 130 nM | 250 nM | 120 nM | inhibition (Heat shock protein HSP90 [11]): Active; Activity (MCF7 [12]): Active; GI50 (SF-295): 43 nM; inhibition (Heat shock protein HSP90 [13]): Dose-dependent effect; inhibition (Heat shock protein HSP90 [14]): Dose-dependent effect; Activity (MCF7 [15]): Active; inhibition (Heat shock protein HSP90 [16]): Active; Activity (MCF7 [17]): Active; inhibition (Heat shock protein HSP90 [18]): Active; Activity (MCF7 [19]): 40%; Activity (MCF7 [20]): Active; inhibition (Heat shock protein HSP90 [21]): Dose-dependent effect; GI50 (NCI-H522): 24 nM; Activity (MCF7 [22]): Active; Activity (MCF7 [23]): 7%; Activity (MCF7 [24]): 53%; Activity (MCF7 [25]): Dose-dependent effect; inhibition (Heat shock protein HSP90 [26]): Active |
| CN(C)c1ccc(-c2cc(-c3cccc(NS(C)(=O)=O)c3)nc(N)c2C#N)cc1 | 371 nM | 80 nM | 50 nM | 100 nM | 40 nM | 40 nM | 40 nM | 30 nM | 60 nM | 60 nM | – |
